Reference: ChEMBL document CHEMBL1134325, “Diaminoindanes as microsomal triglyceride transfer protein inhibitors” (J Med Chem, 2001)

Tests used:
[1] = target: Apolipoprotein B-100 (Homo sapiens) (UniProt P04114); test: Inhibition of apolipoprotein B (apoB) secreted by human hepatoma cells (Hep G2) at 100 nM
[2] = target: T1, Microsomal triglyceride transfer protein large subunit (Homo sapiens, UniProt P55157); test: In vitro inhibitory activity against MTP using MTP transfer assay
T1 sequence (P55157 whole entry): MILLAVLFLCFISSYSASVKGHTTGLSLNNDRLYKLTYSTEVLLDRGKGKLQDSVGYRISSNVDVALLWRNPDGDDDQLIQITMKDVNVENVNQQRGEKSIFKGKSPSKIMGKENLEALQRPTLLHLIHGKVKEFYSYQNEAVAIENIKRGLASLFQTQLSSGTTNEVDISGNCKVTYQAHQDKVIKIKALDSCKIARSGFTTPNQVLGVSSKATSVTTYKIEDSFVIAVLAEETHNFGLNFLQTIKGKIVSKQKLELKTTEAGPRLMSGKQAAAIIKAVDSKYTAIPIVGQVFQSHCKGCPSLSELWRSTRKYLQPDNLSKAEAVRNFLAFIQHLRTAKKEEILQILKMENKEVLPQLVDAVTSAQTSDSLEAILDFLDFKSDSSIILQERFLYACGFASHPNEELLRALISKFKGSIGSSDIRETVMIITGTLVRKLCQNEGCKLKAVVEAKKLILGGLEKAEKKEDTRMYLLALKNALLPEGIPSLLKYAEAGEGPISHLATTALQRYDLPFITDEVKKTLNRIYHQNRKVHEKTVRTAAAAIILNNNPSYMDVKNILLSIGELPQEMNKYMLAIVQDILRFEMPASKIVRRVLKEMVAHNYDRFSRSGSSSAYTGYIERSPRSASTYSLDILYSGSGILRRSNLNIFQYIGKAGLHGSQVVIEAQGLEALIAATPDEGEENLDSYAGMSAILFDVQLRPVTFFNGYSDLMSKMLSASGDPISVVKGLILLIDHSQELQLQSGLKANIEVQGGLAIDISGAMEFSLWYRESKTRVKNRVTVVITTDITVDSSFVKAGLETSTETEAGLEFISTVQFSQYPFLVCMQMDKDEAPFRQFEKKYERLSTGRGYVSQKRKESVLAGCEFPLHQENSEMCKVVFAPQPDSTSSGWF

[3] = tested on: Rattus norvegicus; test: Inhibition of plasma triglycerides in normolipidemic rats after 6 hr of 50 mg/kg oral dosing; type: functional
How it was run: (§1)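 Overnight-fasted normolipidemic rats received a single oral dose in cornstarch vehicle. Blood was drawn at 2, 6 and 24 h post-dose and assayed for triglycerides and total cholesterol, with free access to food after the 6 h sample. Value is mean percent inhibition versus a separate vehicle-treated group, unpaired t test p < 0.05, NS = no significant change, N = 6.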

[4] = tested on: Rattus norvegicus; test: Inhibition of plasma triglycerides in normolipidemic rats after 2 hr of 50 mg/kg oral dosing; type: functional; how it was run: as §1
[5] = tested on: Rattus norvegicus; test: Inhibition of plasma triglycerides in normolipidemic rats after 24 hr of 5 mg/kg oral dosing; no significant change; type: functional, organism-based; parameters: dose 5 mg/kg; how it was run: as §1
[6] = tested on: Rattus norvegicus; test: Inhibition of total cholesterol in normolipidemic rats after 6 hr of 5 mg/kg oral dosing; type: functional; how it was run: as §1
[7] = tested on: Rattus norvegicus; test: Inhibition of total cholesterol in normolipidemic rats after 24 hr of 5 mg/kg oral dosing; no significant change; type: functional, organism-based; parameters: dose 5 mg/kg; how it was run: as §1
[8] = tested on: Rattus norvegicus; test: Inhibition of plasma triglycerides in normolipidemic rats after 24 h of 50 mg/kg oral dosing; no significant change; type: functional, organism-based; parameters: dose 50 mg/kg; how it was run: as §1
[9] = tested on: Rattus norvegicus; test: Inhibition of total cholesterol in normolipidemic rats after 2 h of 5 mg/kg oral dosing; type: functional; how it was run: as §1
[10] = tested on: Rattus norvegicus; test: Inhibition of plasma triglycerides in normolipidemic rats after 2 hr of 5 mg/kg oral dosing; type: functional; how it was run: as §1
[11] = tested on: Rattus norvegicus; test: Inhibition of total cholesterol in normolipidemic rats after 24 hr of 50 mg/kg oral dosing; no significant change; type: functional, organism-based; parameters: dose 50 mg/kg; how it was run: as §1
[12] = tested on: Rattus norvegicus; test: Inhibition of total cholesterol in normolipidemic rats after 2 hr of 50 mg/kg oral dosing; type: functional; how it was run: as §1
[13] = tested on: Rattus norvegicus; test: Inhibition of plasma triglycerides in normolipidemic rats after 6 h of 5 mg/kg oral dosing; type: functional; how it was run: as §1
[14] = tested on: Rattus norvegicus; test: Inhibition of total cholesterol in normolipidemic rats after 6 hr of 50 mg/kg oral dosing; type: functional; how it was run: as §1
[15] = tested on: Rattus norvegicus; test: Inhibition of plasma triglycerides in normolipidemic rats after 6 h of […] mg/kg oral dosing; no significant change; type: functional, organism-based; parameters: dose 50 mg/kg
[16] = tested on: Rattus norvegicus; test: Inhibition of plasma triglycerides in normolipidemic rats after 24 hr of 50 mg/kg oral dosing; No significant change; type: functional, organism-based; parameters: dose 50 mg/kg; how it was run: as §1
[17] = tested on: Rattus norvegicus; test: Inhibition of total cholesterol in normolipidemic rats after 6 h of […] mg/kg oral dosing; no significant change; type: functional, organism-based; parameters: dose 50 mg/kg
[18] = tested on: Rattus norvegicus; test: Inhibition of plasma triglycerides in normolipidemic rats after 2 hr of 50 mg/kg oral dosing; no significant change; type: functional, organism-based; parameters: dose 50 mg/kg; how it was run: as §1
[19] = tested on: Rattus norvegicus; test: Inhibition of total cholesterol in normolipidemic rats after 2 hr of 50 mg/kg oral dosing; no significant change; type: functional, organism-based; parameters: dose 50 mg/kg; how it was run: as §1

Chain of Apolipoprotein B-100 (Homo sapiens) (P04114 whole entry): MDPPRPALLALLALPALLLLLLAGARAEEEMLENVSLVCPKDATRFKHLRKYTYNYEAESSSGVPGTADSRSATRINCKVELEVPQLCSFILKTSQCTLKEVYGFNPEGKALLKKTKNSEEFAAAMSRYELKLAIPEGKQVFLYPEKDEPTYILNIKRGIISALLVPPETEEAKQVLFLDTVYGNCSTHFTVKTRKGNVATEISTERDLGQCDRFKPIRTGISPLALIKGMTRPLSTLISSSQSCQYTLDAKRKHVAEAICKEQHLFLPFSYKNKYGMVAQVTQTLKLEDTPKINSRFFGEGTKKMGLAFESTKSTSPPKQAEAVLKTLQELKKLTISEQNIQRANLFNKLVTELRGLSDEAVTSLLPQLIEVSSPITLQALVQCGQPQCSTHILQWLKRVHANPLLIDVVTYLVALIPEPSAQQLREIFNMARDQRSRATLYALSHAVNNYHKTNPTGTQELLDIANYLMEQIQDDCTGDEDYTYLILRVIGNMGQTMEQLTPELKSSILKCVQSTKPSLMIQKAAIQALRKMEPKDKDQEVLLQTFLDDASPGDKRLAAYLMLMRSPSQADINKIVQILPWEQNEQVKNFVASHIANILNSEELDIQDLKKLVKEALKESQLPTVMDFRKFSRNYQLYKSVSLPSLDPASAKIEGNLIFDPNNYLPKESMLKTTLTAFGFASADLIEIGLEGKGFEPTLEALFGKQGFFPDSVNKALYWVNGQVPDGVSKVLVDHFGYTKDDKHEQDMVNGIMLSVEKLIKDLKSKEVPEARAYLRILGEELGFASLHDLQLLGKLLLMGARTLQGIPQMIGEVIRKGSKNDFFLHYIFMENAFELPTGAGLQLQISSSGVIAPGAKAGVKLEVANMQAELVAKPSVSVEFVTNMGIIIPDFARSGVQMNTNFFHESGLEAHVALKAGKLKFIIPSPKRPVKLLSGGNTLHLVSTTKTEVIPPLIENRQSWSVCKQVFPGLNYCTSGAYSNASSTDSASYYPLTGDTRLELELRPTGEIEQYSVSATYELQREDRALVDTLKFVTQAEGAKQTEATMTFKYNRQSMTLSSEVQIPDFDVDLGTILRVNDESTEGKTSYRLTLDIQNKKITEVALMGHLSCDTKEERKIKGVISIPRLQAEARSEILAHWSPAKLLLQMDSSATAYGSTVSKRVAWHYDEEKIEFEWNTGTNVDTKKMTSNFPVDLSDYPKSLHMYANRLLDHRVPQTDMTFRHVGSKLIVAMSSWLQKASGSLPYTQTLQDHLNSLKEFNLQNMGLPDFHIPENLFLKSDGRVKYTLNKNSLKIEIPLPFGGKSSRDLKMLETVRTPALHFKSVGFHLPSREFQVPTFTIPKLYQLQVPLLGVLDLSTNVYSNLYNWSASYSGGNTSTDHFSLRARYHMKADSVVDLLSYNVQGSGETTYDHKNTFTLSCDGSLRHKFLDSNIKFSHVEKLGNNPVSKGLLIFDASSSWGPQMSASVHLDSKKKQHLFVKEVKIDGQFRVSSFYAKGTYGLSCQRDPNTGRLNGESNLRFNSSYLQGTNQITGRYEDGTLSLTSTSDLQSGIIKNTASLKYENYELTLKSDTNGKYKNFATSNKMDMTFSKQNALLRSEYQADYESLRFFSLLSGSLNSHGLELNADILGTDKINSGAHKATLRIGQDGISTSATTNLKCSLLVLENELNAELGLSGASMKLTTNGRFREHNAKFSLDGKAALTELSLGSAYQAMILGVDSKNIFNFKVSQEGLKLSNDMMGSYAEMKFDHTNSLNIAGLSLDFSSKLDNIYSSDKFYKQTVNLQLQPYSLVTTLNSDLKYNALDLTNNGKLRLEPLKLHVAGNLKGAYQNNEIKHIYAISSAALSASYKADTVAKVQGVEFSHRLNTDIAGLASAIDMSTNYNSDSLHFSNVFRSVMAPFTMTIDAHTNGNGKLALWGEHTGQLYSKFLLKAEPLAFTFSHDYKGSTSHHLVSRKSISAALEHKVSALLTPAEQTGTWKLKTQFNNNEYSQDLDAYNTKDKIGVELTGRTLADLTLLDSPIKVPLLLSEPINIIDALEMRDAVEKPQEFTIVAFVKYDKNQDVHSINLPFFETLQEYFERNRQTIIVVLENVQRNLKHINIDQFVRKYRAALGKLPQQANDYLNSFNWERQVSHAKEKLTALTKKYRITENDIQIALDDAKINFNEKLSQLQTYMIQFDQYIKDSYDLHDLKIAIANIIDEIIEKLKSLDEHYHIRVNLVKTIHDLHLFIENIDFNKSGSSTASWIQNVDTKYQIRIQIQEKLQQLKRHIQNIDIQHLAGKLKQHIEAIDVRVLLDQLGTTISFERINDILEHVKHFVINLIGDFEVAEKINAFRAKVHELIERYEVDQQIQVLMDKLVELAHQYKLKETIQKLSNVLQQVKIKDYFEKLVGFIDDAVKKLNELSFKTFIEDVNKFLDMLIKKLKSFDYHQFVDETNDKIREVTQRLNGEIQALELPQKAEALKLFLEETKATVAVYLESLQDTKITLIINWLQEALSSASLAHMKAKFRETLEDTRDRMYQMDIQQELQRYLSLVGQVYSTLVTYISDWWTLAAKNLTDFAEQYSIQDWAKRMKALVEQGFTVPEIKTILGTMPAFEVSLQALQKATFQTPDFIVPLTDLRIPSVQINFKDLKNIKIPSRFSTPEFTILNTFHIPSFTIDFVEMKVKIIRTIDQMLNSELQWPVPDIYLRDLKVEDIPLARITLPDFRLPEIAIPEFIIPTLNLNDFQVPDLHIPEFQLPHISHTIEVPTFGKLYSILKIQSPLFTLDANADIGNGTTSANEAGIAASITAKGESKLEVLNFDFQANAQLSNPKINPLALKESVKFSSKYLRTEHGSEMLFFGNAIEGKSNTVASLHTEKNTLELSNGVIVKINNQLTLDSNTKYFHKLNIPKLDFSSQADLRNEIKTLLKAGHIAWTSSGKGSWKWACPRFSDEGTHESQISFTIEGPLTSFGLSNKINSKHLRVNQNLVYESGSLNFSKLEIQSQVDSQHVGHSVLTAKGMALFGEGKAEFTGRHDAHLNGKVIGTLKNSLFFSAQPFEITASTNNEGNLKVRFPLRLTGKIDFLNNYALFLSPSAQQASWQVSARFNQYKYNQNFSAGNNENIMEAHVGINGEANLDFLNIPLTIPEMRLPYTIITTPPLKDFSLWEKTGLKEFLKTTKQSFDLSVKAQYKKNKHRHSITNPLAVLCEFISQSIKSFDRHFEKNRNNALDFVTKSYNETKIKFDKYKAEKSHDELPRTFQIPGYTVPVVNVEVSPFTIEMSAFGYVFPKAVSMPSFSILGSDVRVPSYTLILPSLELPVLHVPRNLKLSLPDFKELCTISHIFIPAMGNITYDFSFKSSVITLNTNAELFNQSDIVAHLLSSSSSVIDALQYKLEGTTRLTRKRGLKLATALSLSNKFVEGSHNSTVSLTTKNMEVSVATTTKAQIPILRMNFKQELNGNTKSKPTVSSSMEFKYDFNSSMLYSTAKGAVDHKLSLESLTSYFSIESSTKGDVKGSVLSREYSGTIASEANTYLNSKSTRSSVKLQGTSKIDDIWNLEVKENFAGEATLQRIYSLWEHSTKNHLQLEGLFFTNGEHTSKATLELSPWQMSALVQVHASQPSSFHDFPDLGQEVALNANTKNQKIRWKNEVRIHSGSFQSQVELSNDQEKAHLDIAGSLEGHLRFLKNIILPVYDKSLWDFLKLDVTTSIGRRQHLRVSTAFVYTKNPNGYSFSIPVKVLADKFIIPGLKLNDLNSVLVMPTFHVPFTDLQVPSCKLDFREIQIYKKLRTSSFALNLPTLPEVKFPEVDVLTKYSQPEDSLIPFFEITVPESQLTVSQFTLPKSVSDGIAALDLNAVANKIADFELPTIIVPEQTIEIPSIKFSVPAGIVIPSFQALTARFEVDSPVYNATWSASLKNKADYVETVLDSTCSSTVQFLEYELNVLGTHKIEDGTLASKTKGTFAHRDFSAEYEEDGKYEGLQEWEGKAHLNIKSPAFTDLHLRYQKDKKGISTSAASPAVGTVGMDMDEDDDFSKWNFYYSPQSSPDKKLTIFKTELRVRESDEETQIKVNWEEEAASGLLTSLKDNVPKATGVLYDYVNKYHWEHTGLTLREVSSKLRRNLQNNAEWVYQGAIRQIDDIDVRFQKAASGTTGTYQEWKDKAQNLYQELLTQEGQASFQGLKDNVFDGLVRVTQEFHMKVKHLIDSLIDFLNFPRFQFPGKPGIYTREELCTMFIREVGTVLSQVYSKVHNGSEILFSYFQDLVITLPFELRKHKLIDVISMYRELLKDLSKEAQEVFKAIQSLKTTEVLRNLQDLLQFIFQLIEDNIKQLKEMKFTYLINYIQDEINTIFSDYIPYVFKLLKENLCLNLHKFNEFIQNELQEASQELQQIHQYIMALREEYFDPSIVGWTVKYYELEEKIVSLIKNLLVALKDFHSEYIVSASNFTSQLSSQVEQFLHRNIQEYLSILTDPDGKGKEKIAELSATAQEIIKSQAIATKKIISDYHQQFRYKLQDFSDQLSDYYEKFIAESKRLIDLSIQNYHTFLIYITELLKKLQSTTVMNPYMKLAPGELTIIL

Row | SMILES | inhibition [1] [%] | IC50 [2] [nM] | Reduction [3] [%] | Reduction [4] [%] | NS [5] | Reduction [6] [%] | NS [7] | NS [8] | Reduction [9] [%] | Reduction [10] [%] | NS [11] | Reduction [12] [%] | Reduction [13] [%] | Reduction [14] [%] | NS [15] | NS [16] | NS [17] | NS [18] | NS [19]
1 | Cc1cccc(C(=O)Nc2ccc3c(c2)C[C@H](NCc2ccccn2)C3)c1-c1ccc(C(F)(F)F)cc1 | 30 | 410 |  |  |  |  |  |  |  |  |  |  |  |  |  |  |  |  | 
2 | COC(=O)N[C@@H]1Cc2ccc(NC(=O)c3cccc(C)c3-c3ccc(C(F)(F)F)cc3)cc2C1 |  | 70 | 74 | 78 | no significant change | 45 | no significant change | no significant change | 33 | 85 | no significant change | 27 | 71 | 43 |  |  |  |  | 
3 | COC(=O)N[C@H]1Cc2ccc(NC(=O)c3cc(C)ccc3-c3ccc(C(F)(F)F)cc3)cc2C1 |  | 170 |  |  |  |  |  |  |  |  | no significant change |  |  |  | no significant change | no significant change | no significant change | no significant change | no significant change
